Structures are written as SMILES.

This series is described as follows: Toxicity liver stage against HepG2, at 10uM. Further details: test concentration 10 uM, cell line HepG2-A16-CD81EGFP. In kind it is cell-based. As to conditions: human, HepG2-A16-CD81EGFP cells; read-out: INHIBITION
In short, it runs like this: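 Uninfected HepG2-A16-CD81EGFP cells, 3 × 10^3 per well, 1536-well, plated on prespotted compound at 10 μM final, parasite-free screening media added to match infected plates; puromycin 10 μM positive, DMSO 0.5% negative; run in parallel with 48 h PbLuc assay at 37 °C, 5% CO2; viability by CellTiter-Glo luminescence, normalized to controls.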
As to `COc1ccc(NC(=O)CSc2nc(C)cc(C)n2)cn1`, the cytotoxicity at 10 µM was -0.384%.
As for `CCOc1ccc(Oc2cc(CN)ccn2)cc1`, the figure is 0.102%; as for `O=c1c2ccccc2nnn1CN(CC1CCOC1)C1CC1` (stereo not drawn), -0.543%.
Consider `Cc1ccc2[nH]c(CO[C@H]3CN(c4ccc(C#N)cn4)C[C@H]3F)nc2c1`, for which the cytotoxicity at 10 µM is -1.6%.
The value for `COc1ccc2nc3n(c2c1)[C@@H](CNC(=O)c1cncnc1)COC3` was 0.488%.
For the compound `COc1ccc(CN2CCOC[C@H](OCc3ccccc3)C2)cc1`, the cytotoxicity at 10 µM stood at 2.79%.
The value for `Fc1ccc2c(c1)nc1n2[C@@H](CNCc2nccs2)COC1` was 1.07%; that for `COCC(=O)N[C@H]1C[C@H]2C(=O)NC[C@@H](CCC(=O)NC3CC3)N2C1` was 10.7%; that for `CCC(C)NC(=O)CCn1ccc(C)n1` (stereo not drawn) was -0.634%.
As for `N#CCCN(CC1CCCO1)C(=O)c1ccc(C#N)cc1` (stereo not drawn), the figure is -2.45%; as for `O=C(c1ccoc1)N1CC[C@H]2[C@H]1CCN2CC1CC1`, 2.5%.
The value for `O=C(c1ccc[nH]1)N1CC2(CCN(c3ncccn3)C2)C1` was 2.26%.
Regarding `CCn1nnc2c1CCN(C(=O)c1ccc3c(c1)OCO3)C2COC` (stereo not drawn), the cytotoxicity at 10 µM is 6.43%.
Turning to `CCS(=O)(=O)N1Cc2ccnn2CC(c2nc(C)no2)C1` (stereo not drawn), the cytotoxicity at 10 µM came to 6.86%.
As for `O=C(O)c1nnn(-c2ccc(Cl)c(C(F)(F)F)c2)c1-c1ccncc1`, the figure is 8.63%; as for `Cn1cc(C(=O)N2C[C@@H]3COC[C@]3(COCc3cccnc3)C2)cn1`, -0.8%; as for `O=C(c1ccc[nH]1)N1CCCC2(CCN(c3ccsc3)C2=O)C1` (stereo not drawn), -0.449%.
As for `COc1ccccc1Nc1nc2c(C)nn(C)c2c(=O)n1C`, the figure is 2.56%.
For `Cc1nn(CC(=O)N2CCN(Cc3cnn(C)c3C)CC2)cc1Br`, the cytotoxicity at 10 µM is -7.55%.
`N#Cc1c[nH]nc1NCc1ccc2c(c1)OCO2`: the cytotoxicity at 10 µM is -8.75%.
As to `COCCC(=O)N1Cc2nc3c(C)c(-c4cccs4)nn3c(O)c2C1`, the cytotoxicity at 10 µM was -1.19%.
The value for `C[C@@H]1CN(Cc2ccco2)CCN1C(=O)Cc1ccccc1F` was 4.94%; that for `O=C1NC2(CCCN(C(=O)CCn3cncn3)C2)Oc2ccccc21` (stereo not drawn) was 3.08%.
As for `COc1cc2c(cc1CCC(=O)O)CCC2`, the figure is 1.11%; as for `Cc1cc(-c2ccccc2)nc(C2CCCN2S(C)(=O)=O)n1` (stereo not drawn), 3.5%; as for `Cc1cc(C)n2ncc(CN3C[C@@H](O)[C@H](Oc4ccccc4)C3)c2n1`, -33%.
As for `CCCNC(=O)c1cc(C2CCCN(Cc3ccccn3)C2)no1` (stereo not drawn), the figure is -32%; as for `O=S(=O)(N1CCOCC1)N1CCCC1Cn1cccn1` (stereo not drawn), -8.18%; as for `Cn1ccc(C(=O)N2CCOC(c3ccccn3)C2)cc1=O` (stereo not drawn), -31.4%.
With `CCc1ccccc1Nc1noc2c1CN(C(=O)CCOC)CC2`, the cytotoxicity at 10 µM was -16.6%.
On to `COCCN1CCC(c2cncc(-c3cccc(Cl)c3)n2)CC1`, for which the cytotoxicity at 10 µM is -29.9%.
With `Cn1cnc(CNC(=O)c2ccccc2-n2cc(CN)cn2)c1`, the cytotoxicity at 10 µM is -16.9%.
As for `O=C(O)COc1ccccc1CN1CCCC1c1ccncn1` (stereo not drawn), the figure is -29.2%; as for `CCS(=O)(=O)NCCNc1c(C#N)cnc2c(F)cc(F)cc12`, 16.2%.
`CCOc1cccc(NCc2cnc(N3CCN(C)CC3)nc2)n1`: the cytotoxicity at 10 µM came out at 1.75%.
The value for `CCN(CC)S(=O)(=O)NC(=O)c1cc(C)n(-c2ccccc2)n1` was -9.68%.
Turning to `Cc1cc(-n2c(C)cn(CN(C)Cc3ccccc3)c2=O)no1`, the cytotoxicity at 10 µM was found to be 10.3%.
The value for `FC(F)(F)CCN(Cc1ccon1)C1CCC1` was 1.19%; that for `Cc1ccc(NC(=O)C2CCCN2C(=O)C2CC2)nc1` (stereo not drawn) was -2.15%.
As for `CNC(=O)c1cccc(CN2CCC(N(C)Cc3noc(C)n3)C2)c1` (stereo not drawn), the figure is 4.37%; as for `COCCn1cc(NC(=O)NC(C)c2ccc(Cl)s2)cn1` (stereo not drawn), 7.25%.
As to `CCOCCCOC(=O)c1ccc2c(c1)[nH]c(=O)n2C`, the cytotoxicity at 10 µM is 3.54%.
As for `Fc1ccccc1CN1CCC(c2n[nH]c(C3CC3)n2)CC1`, the cytotoxicity at 10 µM stood at 6.21%.
The value for `CS(=O)(=O)Nc1cccc(CNC(=O)CCc2ccsc2)c1` was 2.24%; that for `CCNC(=O)C1CCCN(c2cccc(C(F)(F)F)n2)C1` (stereo not drawn) was 3.4%.
As for `CCOCCN1CCN(CCc2nc3ccccc3c(=O)[nH]2)CC1`, the figure is 4.12%.
On to `COc1cc(CN(C)C(=O)NCc2nccs2)ccc1SC`, for which the cytotoxicity at 10 µM is -7.66%.
As for `NCC1(c2cccc(C(F)(F)F)c2)CCC1`, the figure is -4.27%.
As for `c1ccc(-c2nc(CN3CCOC(Cn4cccn4)C3)cs2)cc1` (stereo not drawn), the figure is 8.62%; as for `CCCOc1ccc(Cl)cc1NC(=O)NCCC(=O)N(C)C`, -0.734%; as for `NC(=O)c1cnc(NC2CCN(c3ccccn3)CC2)c(Cl)c1`, 13.8%.
The value for `CCOCCC(=O)Nc1cc(C)cnc1OC` was 18.9%; that for `CCN(C(C)=O)C(c1cccnc1)c1cc(C)cc(C)c1` (stereo not drawn) was 6.72%.
Turning to `O=C(NC1CCCN(c2ccc(OC(F)F)cc2)C1)c1cnc[nH]1` (stereo not drawn), the cytotoxicity at 10 µM was -2.15%.
With `NS(=O)(=O)N1CCC(CSc2ccccc2)C1` (stereo not drawn), the cytotoxicity at 10 µM was -9.8%.
As for `CN(C(=O)CN(Cc1cccc(O)c1)C1CCC(O)CC1)C1CC1` (stereo not drawn), the figure is -0.586%; as for `Cc1cccc(C(C)(C)CNc2cn[nH]c(=O)c2Cl)c1`, 23.3%.
Take `CCOC(C)c1nc(Cn2cccn2)cs1` (stereo not drawn): the cytotoxicity at 10 µM came to 1.04%.
`NC(=O)CCn1nnc(-c2cc3ccccc3o2)n1`: the cytotoxicity at 10 µM worked out at 4.56%.
As for `OCC(CO)Nc1ccc2ccc(Cl)c(Cl)c2n1`, the figure is -8.82%; as for `CN(CC(N)=O)C(=O)C1Cc2cc(Cl)ccc2O1` (stereo not drawn), 2.93%.
The value for `Cc1cc(C2CCCN2c2ncc(C(N)=O)cc2Cl)no1` (stereo not drawn) was -4.57%; that for `Cc1cc(C(=O)NCCN2CCCC(C)C2)nn1C(C)(C)C` (stereo not drawn) was 9.34%.
As for `CCNc1cc2c(nn1)CCN(C(=O)c1ccc(-n3cccn3)nc1)C2`, the figure is 5.05%; as for `CN(Cc1ccncc1)C(=O)Nc1cnn(CC2CCCO2)c1` (stereo not drawn), -0.291%.
In the case of `Cc1noc([C@]23COC[C@H]2CN(C(=O)COC2CCCC2)C3)n1`, the cytotoxicity at 10 µM was -104%.
The value for `Cn1ncc2c1C(COCC1CC1)CN(Cc1ccc(F)cc1)C2` (stereo not drawn) was 1.23%; that for `Cn1cc2ncn(C3CCN(c4ccccc4F)CC3)c(=O)c2n1` was 4.44%; that for `N#Cc1cccc(N2CCC(c3nccn3Cc3cscn3)CC2)n1` was 1.46%.
The value for `COc1nc2c(cc1C(=O)NCCc1nc3c(s1)CCC3)CCC2` was 5.05%; that for `CCN(C)S(=O)(=O)N1CCCC(c2cccc(C(=O)O)c2)C1` (stereo not drawn) was 0.91%.
As to `COc1cnc(N2CCC(c3ncc[nH]3)CC2)nc1`, the cytotoxicity at 10 µM is 0.852%.
As for `CC(C)c1cc(N2CCSCC2)n2nccc2n1`, the figure is 4.66%; as for `c1cncc(Cc2nnc3n2CCN(CC2CCOC2)CC3)c1` (stereo not drawn), -2.11%; as for `COC(=O)CCCNC(=O)c1cc(COc2cncc(Cl)c2)on1`, 8.23%.
The value for `CC(C)(CN1CCCC1)CN1CCC(Cn2cc(CCO)nn2)CC1` was 1.87%; that for `Nc1nc2c(c(N3CCOCC3)n1)CCN(C(=O)c1ccc[nH]1)CC2` was -2.02%; that for `COCCN1CCCC2(CCN(c3ncc(Cl)cc3Cl)C2)C1=O` (stereo not drawn) was 9.44%.
As for `Cc1cc(N2CC[C@H](O)C2)n2nc(C)c(C)c2n1`, the figure is -3.62%.
For `Cc1cc(C)n(CCC2CC(=O)Nc3cc(O)c(C)cc32)n1` (stereo not drawn), the cytotoxicity at 10 µM is -1.74%.
The value for `Cc1nsc(NC(=O)N2CCC(C(C)(C)O)CC2)n1` was 17.5%.
As for `O=C(O)C(c1ccc2c(c1)OCCO2)N1CCCCCC1` (stereo not drawn), the figure is -3.26%.
As for `O=C(CCc1ccc(O)cc1)N1CCC(Cc2ccc(CO)cc2)C1` (stereo not drawn), the figure is 14.8%.
With `O=C1C(NCc2nnc3n2CCCC3)CCCN1c1ccccc1` (stereo not drawn), the cytotoxicity at 10 µM was -9.69%.
For `N#Cc1cccnc1N1CCC(C2CCCCCN2C(N)=O)CC1` (stereo not drawn), the cytotoxicity at 10 µM is -2.51%.
The value for `CCc1nnc2n1CCN(Cc1ncc(-c3ccc(Cl)cc3)o1)C2` was -9.66%.
The value for `Cc1noc(C)c1CCC(=O)N1CCCN(Cc2cscn2)CC1` was -4.51%; that for `COc1cccc(CCC(=O)N2CCCCC2Cn2cccn2)c1` (stereo not drawn) was -11.3%; that for `O=C(N1CCOCC1)N1CCC2(CCNC2)C1` (stereo not drawn) was -2.89%.
As for `CC1c2ncc(CNC(=O)C3CC3)n2CCN1Cc1cccnc1` (stereo not drawn), the figure is -3.76%; as for `c1cnc(N2CCC3(CCN(CC4CC4)CC3)CC2)nc1`, 0.77%.
As to `Cc1nc(COC[C@@]23CCC[C@@H]2CN(CC2CCOCC2)C3)cs1`, the cytotoxicity at 10 µM came to 7.98%.
On to `CN(C[C@@H]1CCC[C@@H]2CN(Cc3cccnc3)C[C@@H]21)C1CC1`, for which the cytotoxicity at 10 µM worked out at 8.01%.
As for `CC(=O)N1CCCC2(C1)CN(c1ncc(C)cn1)CCO2` (stereo not drawn), the figure is 14%.
The value for `O=C(Nc1cc(C(F)(F)F)c[nH]c1=O)C1CCCCN1` (stereo not drawn) was -0.924%; that for `O=C([C@@H]1COC[C@H]2CN(C3CCOCC3)C[C@H]21)N1CCOCC1` was -4.14%; that for `O=C1CC2(CCN(CC3CC3)C2)CN1c1cccc(F)c1` (stereo not drawn) was -6.25%.
The value for `CCn1cc(-n2cc3nc(N4CCN(C)CC4)[nH]cc-3c2=O)cn1` was 1.54%.

These data come from ChEMBL document CHEMBL4513216, “Probing the Open Global Health Chemical Diversity Library for Multistage-Active Starting Points for Next-Generation Antimalarials” (ACS Infect Dis, 2020).
